# From PubChem BioAssay
# Only some compounds are listed: those with a hit (about 5.1% of all), similar ones and a draw of the others.
# NF-kB neuron act: raises NF-kB expression in human neuronal cells | NF-kB reporter expression; active compounds read high | fold change at 12.5 µM | actives 1.6% (n = 190,000) | AID 1239; in the data active means fold change above about 3.3
# STAT3 inh-1: inhibitors of IL-6 induced STAT3 signaling. actives 0.89% (n = 190,000). inhibition, % at 5.5 µM. U3A cells, IL-6 STAT3-luciferase reporter, luminescence; host cell line lacks STAT1. AID 862;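 active means inhibition above the mean inhibition across all screened compounds plus 3 SD, cut at about 44% in these data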;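 further: 0% = DMSO only wells and 100% = 100 µM nifuroxazide control wells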
# APP 5'UTR act: APP 5'UTR luciferase reporter activation | AID 1276 | SH-SY5Y APP 5'UTR luciferase reporter, luminescence; zero percent = DMSO vehicle wells | actives 1% (n = 190,000) | activation, % at 2 µM;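 active means activation above a set limit, based on mean plus 3 SD of controls, cut at about 140% in these data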
# STAT1 activator: activators of IFN-gamma induced STAT1 signaling; NIH 3T3 STAT1-luciferase reporter, luminescence; 100% = IFN-gamma alone, no compound; activation (% of control), % at 5.5 µM; actives 2.6% (n = 200,000);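 active means activation above the screen-wide mean activation plus 3 SD, cut at about 130% in these data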;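 further: raw ratio to IFN-gamma control signal so 100% means no change and 0% no light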
# STAT1 blocker: STAT1 signaling inhibition | AID 920 | inhibition, % at 5.5 µM | NIH 3T3 STAT1-luciferase reporter, IFN-gamma, luminescence | actives 0.35% (n = 200,000);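 active means inhibition above a set limit, the mean inhibition across all tested compounds plus 3 SD, cut at about 34% in these data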;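 further: 0% = IFN-gamma with DMSO and 100% = IFN-gamma with 300 µM nifuroxazide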
# STAT3 act: activators of IL-6 induced STAT3 signaling. U3A cells, IL-6 STAT3-luciferase reporter, luminescence; 100% = signal with IL-6 EC80 alone. activation (% of control), % at 5.6 µM. actives 0.91% (n = 190,000);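 active means activation above the screen-wide mean of compound activation plus 3 SD, cut at about 130% in these data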;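 further: 0% = background luminescence of wells with medium and substrate only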
#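 Test system: human U3A cells carrying STAT3-luciferase construct; control set: IL-6-only wells as 100% reference; timing: compound pre-incubation 1 h before IL-6, then 6 h stimulation at 37 °C; also added: IL-6 stimulus at 33 ng/mL final; evaluation: % activation versus median of IL-6-stimulated wells; detection: reporter luminescence signal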
# STAT3 inh-2: confirmation of STAT3 signaling inhibitors. actives 45% (n = 1,200). inhibition, % at 5.7 µM. U3A cells, IL-6 STAT3 luciferase reporter, luminescence; cell line lacks STAT1. shares compounds with STAT3 inh-1. AID 1265;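 active means inhibition above the hit cutoff computed for the primary STAT3 screen, cut at about 44% in these data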;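 further: 0% = IL-6 plus DMSO and 100% = IL-6 plus nifuroxazide control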
# NFkB inh 2: counter-screen for STAT3 inhibitors: NF-kappaB inhibition. shares compounds with STAT3 inh-1. HEK293T NF-kB luciferase reporter, TNF-alpha induced. inhibition, % at 5.7 µM. actives 36% (n = 1,200);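 active means inhibition above the mean of solvent-only control wells plus 3 SD, cutoff set per campaign, cut at about 13% in these data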;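 further: 0% = TNF-alpha with DMSO and 100% = TNF-alpha with MG high control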
# STAT1 inh STAT3c: STAT1 inhibition in STAT3 inhibitor counter-screen; inhibition, % at 5.7 µM; actives 27% (n = 1,200); shares compounds with STAT3 inh-1; NIH 3T3 STAT1-luciferase reporter, IFN-gamma induced, luminescence;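 active means inhibition above the mean plus 3 SD of solvent-only control wells, limit set per screening run, cut at about 16% in these data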;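 further: 0% = DMSO with IFN-gamma and 100% = nifuroxazide control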
# Active calls of the source: *; · = no result shown.
SMILES,NF-kB neuron act,STAT3 inh-1,APP 5'UTR act,STAT1 activator,STAT1 blocker,STAT3 act,STAT3 inh-2,NFkB inh 2,STAT1 inh STAT3c
Cn1c(=O)c(-c2ccccc2N)nc2ccccc21,1.12,-11.4,-3.5,95.5,4.9,115.7,·,·,·
Brc1ccccc1OCCOc1cccc2cccnc12,1.45,3.5,0.3,119.2,-21.4,97.8,·,·,·
CC(=O)c1cc2c(O)c(O)ccc2o1,0.75,-4.1,-4.6,89.0,11.9,107.4,·,·,·
Cc1cc(NCCCn2ccnc2)n2ncc(-c3ccccc3)c2n1,0.92,73.7*,102.0,75.6,26.7,36.9,20.7,24.7*,-56.7
Cc1nc(-c2coc3cc(O)c(C)cc3c2=O)cs1,2.85,52.7*,142.0*,90.1,10.7,58.3,27.7,-0.2,-79.9
C/C(=N\NC(=O)c1ccc(Cl)cc1)c1cccs1,5.38*,58.7*,128.2,75.2,26.3,52.2,17.7,-13.4,-64.5
CCCC(=O)N1CCN(c2ccc(NC(=O)c3cc4ccccc4o3)cc2Cl)CC1,0.34,50.3*,6.6,89.1,11.7,60.1,43.2,2.6,-2.5
COCCn1c(C)cc(C(=O)COC(=O)c2n[nH]c3ccccc23)c1C,0.87,83.4*,97.8,73.9,29.1,33.8,51.3*,23.4*,-19.6
O=C(CN1C(=O)C2CC=CCC2C1=O)NCc1cccs1 (stereo not drawn),1.03,2.8,2.1,102.1,-3.7,98.8,·,·,·
C=CCNC(=S)N1CCC(C(N)=O)CC1,1.18,4.9,-3.6,103.7,-2.2,100.1,·,·,·
COC(=O)CCC(=O)c1oc2ccc(OC)cc2c1N,1.75,33.2,-64.1,110.9,-11.9,76.8,·,·,·
CCNC(=S)NNC(=O)c1cc(-c2ccc(OC)cc2)nc2ccccc12,4.12*,74.5*,103.3,81.5,20.9,36.9,43.2,28.0*,14.4
CCOc1cccc(/C=N/NC(=S)Nc2ccccc2[N+](=O)[O-])c1O,0.48,69.1*,81.6,85.4,14.7,42.7,24.4,-8.0,-32.5
CSC(=Nc1ccc(Cl)cc1)N[n+]1ccccc1,0.97,16.4,22.6,92.0,9.1,89.3,·,·,·
CCOc1ccc(-c2ccc(SCC)nn2)cc1,5.05*,71.6*,167.4*,78.2,23.4,42.5,31.4,0.7,-83.3
O=C(CCC(=O)c1cccs1)Nc1ccccc1F,1.42,5.9,-4.0,109.7,-10.8,101.5,·,·,·
O=C(NCCc1ccc(Cl)cc1)c1n[nH]c2ccccc12,1.2,20.6,16.6,115.6,-18.4,88.6,·,·,·
O=C(Nc1ccccn1)c1onc2c1CCCC2,1.08,69.4*,149.6*,102.6,-3.0,42.5,53.1*,16.5*,-11.6
Cc1cc(=O)[nH]c(SCc2nc3ccc([N+](=O)[O-])cc3[nH]2)n1,0.95,5.4,10.9,98.1,2.2,95.4,·,·,·
O=C1CCC(=O)N1CC(=O)N(c1ccccc1)c1ccccc1,1.72,3.8,-13.0,91.9,7.1,98.7,·,·,·
CC1(C)CC2CC(C)(CN2S(=O)(=O)c2ccc(C(=O)Nc3ccc(Cl)c(S(=O)(=O)N4CCOCC4)c3)cc2)C1 (stereo not drawn),0.89,45.1*,-0.9,92.9,7.8,70.1,50.4*,22.2*,7.1
O=C(Nc1cccnc1Cl)c1ccc2c(Cl)c3c(nc2c1)CCC3,5.93*,56.3*,242.3*,135.3*,-36.9,54.4,11.8,-38.7,-95.8
CCCCOc1ccc(Br)cc1CSC(=N)N,0.85,57.8*,-51.5,77.1,25.7,50.8,70.7*,25.1*,20.8*
COC(=O)c1ccc(N2CCN(S(=O)(=O)c3ccc4ccccc4c3)CC2)c([N+](=O)[O-])c1,0.86,19.0,·,87.6,13.8,89.0,·,·,·
COc1ccc(NC2=Nc3cccc4cccc2c34)cc1OC,1.09,29.8,-10.9,105.6,-6.2,78.7,·,·,·
SMILES,NF-kB neuron act,STAT3 inh-1,APP 5'UTR act,STAT1 activator,STAT1 blocker,STAT3 act,STAT3 inh-2,NFkB inh 2,STAT1 inh STAT3c
Cc1ccnc(NS(=O)(=O)c2ccc(NC(=O)c3ccc(S(=O)(=O)N4CC(C)OC(C)C4)cc3)cc2)n1 (stereo not drawn),1.13,3.6,-1.7,102.5,-0.2,95.2,·,·,·
C/C(=N/NC(=O)c1cc(C(C)C)[nH]n1)c1cccs1,3.41*,51.1*,107.8,101.6,-1.8,60.6,7.3,-25.6,-64.3
COc1cc(CSc2nnnn2-c2ccc(C)cc2)cc(OC)c1OC,0.71,68.7*,7.4,78.5,22.0,45.8,70.3*,26.4*,21.6*
O=C(Nc1nc(-c2ccc(S(=O)(=O)N3CCCC3)cc2)cs1)c1cccs1,0.3,46.9*,·,85.4,17.1,62.9,41.1,11.9,17.0*
COc1ccccc1N1CCN(c2ccc(-c3ccccc3)nn2)CC1,6.59*,67.1*,-89.6,111.7,-14.6,46.8,40.9,18.1*,-65.0
Cc1ccc(-c2csc(NC(=O)C3CCN(S(=O)(=O)c4cccs4)CC3)n2)cc1,1.17,79.4*,-19.1,90.0,12.8,35.6,83.7*,32.9*,17.2*
Cc1ccc(NC(=O)c2sc3ccccc3c2Cl)nc1,3.2,49.0*,191.8*,127.9,-31.0,66.0,-0.5,0.4,-72.2
CCc1ccc(OCC(=O)N(C)C)c(Br)c1,1.08,5.2,21.6,97.9,2.2,97.4,·,·,·
COC(=O)C1=C(CN2CCc3ccccc32)NC(=O)NC1c1cc(C)ccc1C (stereo not drawn),0.89,-10.6,1.6,86.7,14.6,112.5,·,·,·
O=C(Nc1ccc(N2CCN(C(=O)c3ccccc3)CC2)c(Cl)c1)c1ccco1,0.56,19.4,-1.8,93.6,7.0,88.9,·,·,·
CCc1ccc(CN2CCN(C(=O)c3cccc(OC)c3OC)CC2)cc1,1.08,59.7*,-10.4,87.0,4.3,52.7,41.1,10.2,6.3
COc1ccc(N2CC(C(=O)Nc3nnc(SCC(=O)NC(C)(C)C)s3)CC2=O)cc1 (stereo not drawn),0.99,-2.3,-0.5,108.2,-10.8,104.0,·,·,·
O=[N+]([O-])c1ccccc1NC(=S)N/N=C/c1ccc(O)c(O)c1,·,67.7*,150.2*,148.4*,-56.2,44.1,48.1*,-8.7,-47.0
Cc1ccc(C)c(C(=O)COc2ccc(C)nc2[N+](=O)[O-])c1,1.24,-8.4,1.4,97.4,2.9,104.3,·,·,·
O=C(CSc1nnc(-c2c[nH]c3ccccc23)o1)N1c2ccccc2CCc2ccccc21,0.48,48.6*,1.5,98.8,1.3,63.2,29.4,1.3,1.9
